In ChEMBL document CHEMBL3046353, “Synthesis and fungicidal activity of some 5-membered heterocyclic derivatives containing benzimidazoles” (1993):
Activity calls are given as the source filed them. No cut-off for these calls is given here.

Columns and labels:
Avena sativa [1] = assay: Herbicidal activity against Avena sativa under paddy conditions; assay type: functional, organism-based
Avena sativa [2] = assay: Post-emergence herbicidal activity against Avena sativa; assay type: functional, organism-based
Musca domestica = assay: Insecticidal activity against Musca domestica (house fly); assay type: functional, organism-based
Abutilon theophrasti [3] = assay: Pre-emergence herbicidal activity against Abutilon theophrasti (velvetleaf); assay type: functional, organism-based
Sagittaria latifolia [4] = assay: Pre-emergence herbicidal activity against Sagittaria latifolia (broadleaf arrowhead); assay type: functional, organism-based
Culex pipiens pallens = assay: Insecticidal activity against Culex pipiens pallens (mosquito) at 3 to 5 ppm; assay type: functional, organism-based
Oryza sativa [5] = assay: Herbicidal activity against Oryza sativa (rice) under paddy conditions; assay type: functional, organism-based
Echinochloa crus-galli [6] = assay: Herbicidal activity against Echinochloa crus-galli (barnyard grass) under paddy conditions; assay type: functional, organism-based
Sagittaria latifolia [7] = assay: Post-emergence herbicidal activity against Sagittaria latifolia (broadleaf arrowhead); assay type: functional, organism-based
Sagittaria latifolia [8] = assay: Herbicidal activity against Sagittaria latifolia (broadleaf arrowhead) under paddy conditions; assay type: functional, organism-based
Tetranychus cinnabarinus = assay: Insecticidal activity against Tetranychus cinnabarinus (carmine spider mite); assay type: functional, organism-based
Convolvulaceae [9] = assay: Pre-emergence herbicidal activity against Convolvulaceae (morning glory family); assay type: functional, organism-based
Helminthosporium = assay: Fungicidal activity against Helminthosporium oryzae at 500 ppm after 7 days by poisoned food technique; assay type: functional; settings: 168 h, read-out: GI
How it was run: (§1)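 Cultures kept on potato dextrose agar. Each compound, dissolved in acetone, was added to potato dextrose agar at a final 500 ppm (w/v) (poisoned food technique). A disc cut from the periphery of a seven-day-old culture was inoculated onto each set. Control sets held potato dextrose agar only. The read-out is percentage inhibition of fungal growth relative to control.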

Echinochloa crus-galli [10] = assay: Post-emergence herbicidal activity against Echinochloa crus-galli (barnyard grass); assay type: functional, organism-based
Spodoptera litura = assay: Insecticidal activity against Spodoptera litura; assay type: functional, organism-based
Oryza sativa [11] = assay: Pre-emergence herbicidal activity against Oryza sativa (rice); assay type: functional, organism-based
Avena sativa [12] = assay: Pre-emergence herbicidal activity against Avena sativa; assay type: functional, organism-based
Convolvulaceae [13] = assay: Post-emergence herbicidal activity against Convolvulaceae (morning glory family); assay type: functional, organism-based
Abutilon theophrasti [14] = assay: Post-emergence herbicidal activity against Abutilon theophrasti (velvetleaf); assay type: functional, organism-based
Echinochloa crus-galli [15] = assay: Pre-emergence herbicidal activity against Echinochloa crus-galli (barnyard grass); assay type: functional, organism-based
Schoenoplectus acutus [16] = assay: Pre-emergence herbicidal activity against Schoenoplectus acutus (hardstem bulrush); assay type: functional, organism-based
Oryza sativa [17] = assay: Post-emergence herbicidal activity against Oryza sativa (rice); assay type: functional, organism-based
Convolvulaceae [18] = assay: Herbicidal activity against Convolvulaceae (morning glory family) under paddy conditions; assay type: functional, organism-based
Rhizoctonia solani = assay: Fungicidal activity against Rhizoctonia solani at 500 ppm after 7 days by poisoned food technique; assay type: functional; settings: 168 h, read-out: GI; how it was run: as §1
Schoenoplectus acutus [19] = assay: Herbicidal activity against Schoenoplectus acutus (hardstem bulrush) under paddy conditions; assay type: functional, organism-based
Schoenoplectus acutus [20] = assay: Post-emergence herbicidal activity against Schoenoplectus acutus (hardstem bulrush); assay type: functional, organism-based

Row | Structure (SMILES) | Activity (Avena sativa [1]) | Activity (Avena sativa [2]) | Activity (Musca domestica) | Activity (Abutilon theophrasti [3]) | Activity (Sagittaria latifolia [4]) | Activity (Culex pipiens pallens) | Activity (Oryza sativa [5]) | Activity (Echinochloa crus-galli [6]) | Activity (Sagittaria latifolia [7]) | Activity (Sagittaria latifolia [8]) | Activity (Tetranychus cinnabarinus) | Activity (Convolvulaceae [9]) | inhibition of growth at 500 ppm (Helminthosporium) [%] | Activity (Echinochloa crus-galli [10]) | Activity (Spodoptera litura) | Activity (Oryza sativa [11]) | Activity (Avena sativa [12]) | Activity (Convolvulaceae [13]) | Activity (Abutilon theophrasti [14]) | Activity (Echinochloa crus-galli [15]) | also measured
1 | Cc1ccc2[nH]c(CSc3nnc(-c4ccccc4)s3)nc2c1 | inactive | inactive | inactive | inactive | inactive | Active | inactive | inactive | inactive | inactive | inactive | inactive | 71.3 | inactive | inactive | inactive | inactive | inactive | inactive | inactive | Activity (Schoenoplectus acutus [16]): inactive; Activity (Oryza sativa [17]): inactive; Activity (Convolvulaceae [18]): inactive; inhibition of growth at 500 ppm (Rhizoctonia solani): 64.5%; Activity (Schoenoplectus acutus [19]): inactive; Activity (Schoenoplectus acutus [20]): inactive
2 | c1ccc(-c2nnc(SCc3nc4ccccc4[nH]3)o2)cc1 | inactive | inactive | inactive | inactive | inactive | Active | inactive | inactive | inactive | inactive | inactive | inactive | 73.5 | inactive | inactive | inactive | inactive | inactive | inactive | inactive | Activity (Schoenoplectus acutus [16]): inactive; Activity (Oryza sativa [17]): inactive; Activity (Convolvulaceae [18]): inactive; inhibition of growth at 500 ppm (Rhizoctonia solani): 65.2%; Activity (Schoenoplectus acutus [19]): inactive; Activity (Schoenoplectus acutus [20]): inactive
3 | Nn1c(SCc2nc3ccccc3[nH]2)nnc1-c1cccc(Cl)c1 | inactive | inactive | inactive | inactive | inactive | Active | inactive | inactive | inactive | inactive | inactive | inactive | 89.3 | inactive | inactive | inactive | inactive | inactive | inactive | inactive | Activity (Schoenoplectus acutus [16]): inactive; Activity (Oryza sativa [17]): inactive; Activity (Convolvulaceae [18]): inactive; inhibition of growth at 500 ppm (Rhizoctonia solani): 61.2%; Activity (Schoenoplectus acutus [19]): inactive; Activity (Schoenoplectus acutus [20]): inactive
4 | c1ccc(-c2nnc(SCc3nc4ccccc4[nH]3)s2)cc1 | inactive | inactive | inactive | inactive | inactive | Active | inactive | inactive | inactive | inactive | inactive | inactive | 74.3 | inactive | inactive | inactive | inactive | inactive | inactive | inactive | Activity (Schoenoplectus acutus [16]): inactive; Activity (Oryza sativa [17]): inactive; Activity (Convolvulaceae [18]): inactive; inhibition of growth at 500 ppm (Rhizoctonia solani): 69.8%; Activity (Schoenoplectus acutus [19]): inactive; Activity (Schoenoplectus acutus [20]): inactive
